Published values of several laboratories.
Each line is one published result; the experiments were not run side by side.
CYP2C9: Cytochrome P450 2C9 (CYP2C9, Homo sapiens, UniProt P11712)
DPP4: Dipeptidyl peptidase 4 (DPP4, Homo sapiens, UniProt P27487)
CYP2C8: Cytochrome P450 2C8 (CYP2C8, Homo sapiens, UniProt P10632)
ENAH: Protein enabled homolog (ENAH, UniProt Q8N8S7)

SMILES | target | test | system | setting | endpoint | value
C=C(F)C(=O)N1CCN(c2nc(OC[C@@H]3CCCN3C)nc3c2CCN(c2cccc4cccc(Cl)c24)C3)C[C@@H]1CC#N | CYP2C9 | enzyme activity, inhibitor | human, liver microsomes | – | Ki | 3.2 µM
Cn1c(=O)cc(N2CCC(N)CC2)n(Cc2nc3ccccc3c(=O)n2-c2ccc(F)c(Cl)c2)c1=O | DPP4 | enzyme activity, inhibitor | – | – | IC50 | 35.7 µM
Cn1nc2c(=O)n(C3CC3)cnc2c1[C@](O)(c1cnc(C(F)(F)F)c(Cl)c1)C(F)(F)F | CYP2C8 | enzyme activity, inhibitor | human, liver microsomes | pH 7.4 | IC50 | > 20 µM
CSCC[C@H](NC(=O)[C@H](CCC(=O)O)NC(=O)[C@H](CS)NC(=O)[C@H](CO)NC(=O)[C@H](CC(C)C)NC(=O)[C@H](CCC(=O)O)NC(=O)[C@@H](N)CCC(=O)O)C(=O)N[C@@H](CCC(=O)O)C(=O)NCC(=O)N[C@@H](CC(N)=O)C(=O)N[C@@H](CC(C)C)C(=O)N[C@@H](CCC(=O)O)C(=O)N[C@@H](Cc1c[nH]cn1)C(=O)N[C@@H](CC(C)C)C(=O)N1CCC[C@H]1C(=O)N1CCC[C@H]1C(=O)N1CCC[C@H]1C(=O)N1CCC[C@H]1C(=O)N[C@@H](CCSC)C(=O)N[C@@H](CCC(=O)O)C(=O)N[C@H](C(=O)N[C@@H](CC(C)C)C(=O)N[C@@H](CCSC)C(=O)N[C@@H](CC(=O)O)C(=O)N[C@@H](CCCCN)C(=O)N[C@@H](CO)C(=O)N[C@@H](Cc1ccccc1)C(=O)N[C@@H](C)C(=O)N[C@@H](CO)C(=O)N[C@@H](CC(C)C)C(=O)N[C@@H](CCC(=O)O)C(=O)N[C@@H](CO)C(=O)N1CCC[C@H]1C(=O)N[C@@H](CCC(=O)O)C(=O)N[C@@H](CO)C(=O)O)C(C)C | ENAH | binding, fluorescence | – | – | Kd | 3.1 µM
Cn1cncc1[C@@](N)(c1ccc(Cl)cc1)c1ccc2c(c1)c(-c1cccc(Cl)c1)cc(=O)n2C | CYP2C9 | enzyme activity, inhibitor | human, liver microsomes | – | Ki | 0.35 µM
COc1cc(O)c2c(c1)C(=O)c1cc(C)cc(O)c1C2=O | CYP2C9 | enzyme activity, inhibitor | human, liver microsomes | pH 7.4 | Ki | 3.69 µM
CC[C@H](C)[C@H](NC(=O)[C@H](Cc1c[nH]cn1)NC(=O)[C@@H](N)CCC(=O)O)C(=O)N1CCC[C@H]1C(=O)N1CCC[C@H]1C(=O)N1CCC[C@H]1C(=O)N1CCC[C@H]1C(=O)N[C@@H](CCCNC(=N)N)C(=O)N1CCC[C@H]1C(=O)N1CCC[C@H]1C(=O)N[C@@H](CCCCN)C(=O)N[C@@H](CCCNC(=N)N)C(=O)O | ENAH | binding, FP | – | – | Kd | 13 µM
Cn1c(=O)cc(N2CCC(N)CC2)n(Cc2nc3ccc(Br)cc3c(=O)n2-c2cccc(F)c2)c1=O | DPP4 | enzyme activity, inhibitor | – | – | IC50 | 22.1 µM
CN(C)c1ncnc2c1ncn2[C@@H]1O[C@H](CCl)[C@@H](NC(=O)[C@H](CSC(c2ccccc2)c2ccccc2)NC(=O)OC(C)(C)C)[C@H]1O | Aminopeptidase N (ANPEP, Homo sapiens, UniProt P15144) | enzyme activity, inhibitor, fluorescence | – | – | IC50 | > 100 µM
CC[C@@](N)(c1cnc(C(F)(F)F)c(Cl)c1)c1c2ncn(C3CC3)c(=O)c2nn1C | CYP2C9 | enzyme activity, inhibitor | human, liver microsomes | pH 7.4 | IC50 | > 20 µM
Cn1c(=O)cc(N2CCC(N)CC2)n(Cc2nc3ccc(Br)cc3c(=O)n2-c2ccc(Br)cc2)c1=O | DPP4 | enzyme activity, inhibitor | – | – | IC50 | 11.2 µM
Cn1nc2c(=O)n(C3CC3)ccc2c1[C@](O)(c1cnc(C(F)(F)F)c(Cl)c1)C(F)(F)F | CYP2C8 | enzyme activity, inhibitor | human, liver microsomes | pH 7.4 | IC50 | > 20 µM
CO[C@]1(C(=O)N[C@@H](C)c2ccc(-n3cc(F)cn3)nc2)CC[C@H](c2nc(C)cc(Nc3cc(C)[nH]n3)n2)CC1 | CYP2C8 | enzyme activity, inhibitor | human, liver microsomes | – | Ki | 9.6 µM
